High-throughput results from PubChem BioAssay.
Compounds with a hit are over-represented: about 1.2% of the library has one in this group of screens.
GalR3 antag: antagonists of human GalR3; HEK293 GalR3-CNG cAMP membrane potential fluorescence; galR3 body fused to GalR1 C-terminus; inhibition, % at 3 µM; actives 0.44% (n = 360,000); O60755;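 active means inhibition above the screen-wide average plus 3 SD, cut at about 13% in these data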;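 further: forskolin and galanin both at EC90 stimulate the cells; cAMP rise reported by CNG channel membrane potential dye signal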
Rin1 Abl inh: blocks binding of human Rin1 to Abl | P00519+Q13671 | TR-FRET Rin1/Abl binding, biochemical | inhibition, % at 7.35 µM | actives 0.4% (n = 360,000) | AID 588664; in the data active means inhibition above about 5%, passing the limit was not always enough
ASAP1 inh: blocks human ASAP1-stimulated Arf1 GTP hydrolysis; Q9ULH1; GDP FP detection; inhibition, % at 16.5 µM; actives 0.19% (n = 360,000); AID 624377; in the data active means inhibition above about 25%
ARFGAP1 inhibitor: rat ARFGAP1 inhibition; Q62848; Arfgap1-stimulated ARF1 GTP hydrolysis, GDP FP detection; inhibition, % at 16.5 µM; actives 0.26% (n = 360,000);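 active means inhibition above a per-plate limit, mean inhibition of low control wells plus 3 SD, cut at about 25% in these data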
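Material: truncated rat Arfgap1 GAP domain; Incubation: compound-enzyme preincubation 20 min, reaction 120 min, detection 60 min, 25 °C; Read-out: percent inhibition of Arfgap1-stimulated GTP hydrolysis; Technique: FP, GDP Alexa 633 tracer displaced from anti-GDP antibody, 620/688 nm; Controls: No-Arfgap1 wells (100%) versus DMSO full-reaction wells (0%); Replication: single well per compound.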
Rin1 Abl conf: confirmation of inhibitors of human Rin1-Abl interaction; actives 49% (n = 1,300); AID 602124; shares compounds with Rin1 Abl inh; TR-FRET Rin1-Abl binding, purified proteins; inhibition, % at 7.35 µM
GFP quench: GFP fluorescence interference artifact. shares compounds with Rin1 Abl inh. inhibitors/quenchers counterscreen. inhibition, % at 6.75 µM. actives 8.5% (n = 1,300);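 further: ABL1-eGFP fusion protein alone without its partner RIN1-SBP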
GFP quench DR: counter-screen for Rin1-Abl inhibitors: GFP quenchers, dose response; shares compounds with Rin1 Abl inh; GFP fluorescence interference/quenching counterscreen; IC50, µM; 230 tested, under 10 active; call rule not given here;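 further: ABL1-eGFP fusion protein alone without its RIN1 binding partner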
Each line names hits and unclear results; the compound was inactive in the other large screens (follow-up assays come after a bar, where shown). Unless noted, no stated cut-off is given here; in the data, active means inhibition above about 6.5%; inactive means the rest.

COc1cccc(CNC(=O)[C@H]2CCCN2C(=O)[C@H]2CCCN2C(=O)N2CCCCC2)c1	none (no result: Rin1 Abl inh)
CN(C)C1CCN(Cc2cc(COCc3ccccc3)c3cccnc3c2O)C1 (stereo not given)	none (no result: GalR3 antag, ASAP1 inh, ARFGAP1 inhibitor)
O=C(O)C1CCCN1C(=O)c1cccc(Cl)c1 (stereo not given)	none (no result: Rin1 Abl inh)
COc1ccc(-c2ccc3c(n2)CCCN3S(=O)(=O)c2ccc(C#N)cc2)cc1	none (no result: Rin1 Abl inh)
O=C(N[C@H](Cc1ccccc1)C(=O)N1CCCN(Cc2ccccc2F)CC1)[C@H]1O[C@@H](n2ccc(=O)[nH]c2=O)[C@H](O)[C@@H]1O	none (no result: Rin1 Abl inh)
Cc1ncc(CN2CCCC(C(=O)Nc3ccc(-c4ccco4)cc3)C2)cn1 (stereo not given)	Rin1 Abl inh 15 | Rin1 Abl conf 10 | GFP quench inactive
COC(=O)[C@]12C[C@H](CC(=O)N3CCSCC3)C(=O)N(CCC3=CCCCC3)C1=C[C@H](C(C)(C)C)O[C@@H]2C	none (no result: Rin1 Abl inh)
CCOC(=O)N1CCN(C(=O)C2CCN(C(=O)Nc3ccccc3)CC2)CC1	none
COc1ccc2cnn(CCOc3ccccc3)c(=O)c2c1OC	Rin1 Abl inh 14.1 | Rin1 Abl conf inactive | GFP quench inactive
COC(=O)[C@]12C[C@H](CC(=O)NCCCN3CCCC3=O)C(=O)N(Cc3ccc4c(c3)OCO4)C1=C[C@H](COCc1ccccc1)O[C@@H]2C	none (no result: Rin1 Abl inh)
Cc1ccc(NC2CCCN(C(=O)c3cc4ncccn4n3)C2)cc1C (stereo not given)	Rin1 Abl inh 37.0 | Rin1 Abl conf inactive | GFP quench inactive
C#CCO[C@@H]1C[C@H](n2ccc(NC(=O)c3ccccc3)nc2=O)O[C@@H]1CO	Rin1 Abl inh 10.2 | Rin1 Abl conf inactive | GFP quench inactive
c1coc(-c2nc3c4ccccc4ccn3c2Cc2ccsc2)c1	none (no result: Rin1 Abl inh)
CCCn1nc(C(=O)N(C)CC(=O)Nc2ccc(OCC)c(OCC)c2)c2ccccc2c1=O	Rin1 Abl inh 21.2 | Rin1 Abl conf 34.3 | GFP quench inactive | GFP quench DR inactive
COc1ccc(CNC(=O)C2=C(C)C(=O)OC23CCC(C)CC3)cc1 (stereo not given)	Rin1 Abl inh 7.4 (no result: GalR3 antag) | Rin1 Abl conf inactive | GFP quench inactive
Cc1ccc(C(C[N+](=O)[O-])c2c(C)[nH]n(-c3ccccc3)c2=O)cc1 (stereo not given)	Rin1 Abl inh 6.0 | Rin1 Abl conf inactive | GFP quench inactive
C=CCN1[C@@H](C)[C@H](c2ccccc2)Oc2cccc(N3CCCC3)c2S1(=O)=O	none (no result: Rin1 Abl inh)
CCCn1c(N)c(C(=O)COC(=O)CNC(=O)c2ccc(C)c(C)c2)c(=O)n(C)c1=O	Rin1 Abl inh 9.4 | Rin1 Abl conf inactive | GFP quench inactive
Cc1nc(CN2CCCCC2)cc(=O)[nH]1	Rin1 Abl inh 9.8 | Rin1 Abl conf inactive | GFP quench inactive
COc1ccc(C(C)(O)c2nc(-c3ccccc3OC)cs2)cc1 (stereo not given)	none
COc1ccc(C2C3=C(CC(C)(C)CC3=O)Oc3ncn(CCCn4ccnc4)c(=N)c32)cc1 (stereo not given)	Rin1 Abl inh 4.5 | Rin1 Abl conf 10 | GFP quench inactive
CCCCOc1ccc(C(=O)N=c2sccn2C)cc1OC	Rin1 Abl inh 19.9 | Rin1 Abl conf 12.4 | GFP quench inactive
CC[C@]12c3[nH]c4ccc(OC)cc4c3CCN1C(=O)C(CC(=O)NCc1cccc(C(F)(F)F)c1)C[C@@H]2C(=O)N1CCN(C(=O)c2ccco2)CC1 (stereo not given in full)	Rin1 Abl inh 18 | Rin1 Abl conf 21 | GFP quench inactive | GFP quench DR inactive
O=C(CCNC(=O)C1CCN(S(=O)(=O)c2ccc(F)cc2)CC1)Nc1nccs1	none
CCCC(C)NC(=O)CN(Cc1ccco1)S(=O)(=O)c1ccccc1 (stereo not given)	none
CC[C@]12c3[nH]c4ccc(Cl)cc4c3CCN1C(=O)[C@@H](CC(=O)NCc1cccc(C(F)(F)F)c1)C[C@@H]2C(=O)N1CCN(C(=O)c2ccco2)CC1	none
O=C1C=CC(=O)c2c(O)c(N3CCN(CCO)CC3)c(Cl)c(O)c21	Rin1 Abl inh 47.9 | Rin1 Abl conf 51.2 | GFP quench 23.6
Cc1ccc(S(=O)(=O)N2CCCC2CNC(=O)C(=O)NCc2ccc3c(c2)OCO3)cc1 (stereo not given)	Rin1 Abl inh 10 | Rin1 Abl conf inactive | GFP quench inactive
Cc1cc(C)c(S(=O)(=O)NCCSCc2ccco2)c(C)c1	Rin1 Abl inh 8.5 | Rin1 Abl conf inactive | GFP quench inactive
O=C(O)CCCC[C@@H]1SC[C@@H]2NC(=O)N[C@@H]21	Rin1 Abl inh 83.9 | Rin1 Abl conf 92.9 | GFP quench inactive | GFP quench DR inactive
CCOC(=O)C1=C(C(=O)OCC)C2N(Cc3ccc(C(F)(F)F)cc3)c3ccccc3[C@@]23C[C@@H](C(=O)OC)N(S(=O)(=O)c2ccc(OC)cc2)C3=N1 (stereo not given in full)	none (no result: Rin1 Abl inh)
CC1CCCN(c2cccc3c2S(=O)(=O)N(Cc2cccc(F)c2)[C@@H](C)[C@H](c2ccccc2)O3)C1 (stereo not given in full)	none (no result: Rin1 Abl inh)
O=C(COc1ccccc1Cl)NCCNC(=O)c1ccccn1	none
CC(C)(C)S(=O)(=O)N1C[C@@H]2C(=C(CCO)C[C@@H]3C(=O)N(c4ccccc4)C(=O)[C@@H]32)[C@H]1CCO	none (no result: Rin1 Abl inh)
O=C(O)CCCCN1C(=O)C=CC1=O	none (no result: Rin1 Abl inh)
CCN(CC)C(=O)N1CCN(Cc2ccc3c(c2)OCO3)CC1	none
Cc1cc(Nc2cc(Cl)cc(Cl)c2)cc(=O)n1-c1cc(Cl)cc(Cl)c1	none (no result: Rin1 Abl inh)
Cc1nn(-c2ccccc2)c(C)c1C(=O)OCC(=O)N(C)c1ccccc1	Rin1 Abl inh 9.0 | Rin1 Abl conf inactive | GFP quench inactive
C[C@@H]1CN(c2ccc(N3CCN(C(=O)OC(C)(C)C)C[C@H]3C)cc2C#N)CCN1Cc1ccccc1	none (no result: Rin1 Abl inh)
Cc1cc2oc(=O)cc(-c3cc4ccccc4o3)c2cc1O	none
C=CCOc1ccc(-c2nc3c(c(=O)[nH]c(=O)n3Cc3ccccc3)n2CCCOC)cc1	none
Oc1c(CN2CCCCC2)cc(COCc2ccccc2)c2cccnc12	Rin1 Abl inh 14 | Rin1 Abl conf inactive | GFP quench inactive
CCC(=O)Nc1c(C#N)c2nc3ccccc3nc2n1-c1ccc(C)cc1	none
